Assay results as given in ChEMBL document CHEMBL4339207, “Kinase inhibitions in pyrido[4,3-h] and [3,4-g]quinazolines: Synthesis, SAR and molecular modeling studies” (Bioorg Med Chem, 2019).

Tests used:
[1] = molecular target: T1, Dual specificity protein kinase CLK1 (Homo sapiens, UniProt P49759); experiment: Inhibition of recombinant human N-terminal GST-tagged CLK1 (129 to end residues) expressed in baculovirus infected Sf9 insect cells assessed as residual activity at 10 uM using MBP as substrate measured after 60 mins by ADP-Glo luminescence assay relative to control
Target sequence in this assay (P49759 whole entry, looked up): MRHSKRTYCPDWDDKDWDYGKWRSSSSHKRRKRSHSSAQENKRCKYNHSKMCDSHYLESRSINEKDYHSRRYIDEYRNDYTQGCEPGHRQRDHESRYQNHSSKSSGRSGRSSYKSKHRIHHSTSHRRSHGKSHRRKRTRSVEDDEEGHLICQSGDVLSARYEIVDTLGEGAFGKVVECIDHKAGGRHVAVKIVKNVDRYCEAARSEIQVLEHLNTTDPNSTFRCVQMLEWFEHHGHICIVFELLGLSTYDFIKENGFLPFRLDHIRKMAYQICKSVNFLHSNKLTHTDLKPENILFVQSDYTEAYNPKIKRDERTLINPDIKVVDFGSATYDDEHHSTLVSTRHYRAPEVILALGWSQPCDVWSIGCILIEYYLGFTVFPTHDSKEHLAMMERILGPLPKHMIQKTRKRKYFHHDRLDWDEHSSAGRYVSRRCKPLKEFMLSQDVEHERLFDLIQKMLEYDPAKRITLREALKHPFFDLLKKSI

[2] = molecular target: T1, Dual specificity protein kinase CLK1; experiment: Inhibition of recombinant human N-terminal GST-tagged CLK1 (129 to end residues) expressed in baculovirus infected Sf9 insect cells assessed as residual activity at 1 uM using MBP as substrate measured after 60 mins by ADP-Glo luminescence assay relative to control
Target sequence in this assay (P49759 whole entry, looked up): as above

[3] = molecular target: T1, Dual specificity protein kinase CLK1; experiment: Inhibition of recombinant human N-terminal GST-tagged CLK1 (129 to end residues) expressed in baculovirus infected Sf9 insect cells sing MBP as substrate measured after 60 mins by ADP-Glo luminescence assay
Target sequence in this assay (P49759 whole entry): as the sequence (P49759 whole entry, looked up) above

[4] = molecular target: Dual specificity tyrosine-phosphorylation-regulated kinase 1A (Rattus norvegicus) (UniProt Q63470); experiment: Inhibition of recombinant full-length rat N-terminal GST-tagged DYRK1A was expressed in Escherichia coli assessed as residual activity at 10 uM using DYRKtide as substrate measured after 60 mins by ADP-Glo luminescence assay relative to control
[5] = molecular target: Dual specificity tyrosine-phosphorylation-regulated kinase 1A (Rattus norvegicus) (UniProt Q63470); experiment: Inhibition of recombinant full-length rat N-terminal GST-tagged DYRK1A was expressed in Escherichia coli assessed as residual activity at 1 uM using DYRKtide as substrate measured after 60 mins by ADP-Glo luminescence assay relative to control
[6] = molecular target: Dual specificity tyrosine-phosphorylation-regulated kinase 1A (Rattus norvegicus, UniProt Q63470); experiment: Inhibition of recombinant full-length rat N-terminal GST-tagged DYRK1A was expressed in Escherichia coli using DYRKtide as substrate measured after 60 mins by ADP-Glo luminescence assay
[7] = molecular target: T2, Casein kinase I (Homo sapiens) (UniProt Q9HCP0+P78368+P48730+P49674+P48729); experiment: Inhibition of CK1 (unknown origin) assessed as residual activity at 1 uM relative to control
[8] = molecular target: T3, Glycogen synthase kinase-3 (Homo sapiens) (UniProt P49840+P49841); experiment: Inhibition of GSK3 (unknown origin) assessed as residual activity at 1 uM relative to control
[9] = molecular target: T2, Casein kinase I (Homo sapiens); experiment: Inhibition of CK1 (unknown origin) assessed as residual activity at 10 uM relative to control
[10] = molecular target: T3, Glycogen synthase kinase-3 (Homo sapiens); experiment: Inhibition of GSK3 (unknown origin) assessed as residual activity at 10 uM relative to control
[11] = molecular target: T4, Cyclin-dependent kinase 5/CDK5 activator 1 (Homo sapiens) (UniProt Q00535+Q15078); experiment: Inhibition of recombinant human full-length N-terminal GST-tagged CDK5/p25 expressed in baculovirus infected Sf9 insect cells assessed as residual activity at 1 uM using histone H1 as substrate measured after 10 mins relative to control
[12] = molecular target: T4, Cyclin-dependent kinase 5/CDK5 activator 1 (Homo sapiens); experiment: Inhibition of recombinant human full-length N-terminal GST-tagged CDK5/p25 expressed in baculovirus infected Sf9 insect cells assessed as residual activity at 10 uM using histone H1 as substrate measured after 10 mins relative to control
[13] = molecular target: Dual specificity protein kinase CLK1 (Mus musculus) (UniProt P22518); experiment: Inhibition of recombinant mouse CLK1 expressed in bacteria assessed as residual activity at 10 uM using GRSRSRSRSRSR as substrate in presence of [gamma33P]ATP relative to control
[14] = molecular target: Dual specificity protein kinase CLK1 (Mus musculus) (UniProt P22518); experiment: Inhibition of recombinant mouse CLK1 expressed in bacteria assessed as residual activity at 1 uM using GRSRSRSRSRSR as substrate in presence of [gamma33P]ATP relative to control
[15] = molecular target: Dual specificity tyrosine-phosphorylation-regulated kinase 1A (Rattus norvegicus) (UniProt Q63470); experiment: Inhibition of rat DYRK1A kinase domain (1 to 499 residues) expressed in bacteria assessed as residual activity at 10 uM using KKISGRLSPIMTEQ as substrate in presence of [gamma33P]ATP relative to control
[16] = molecular target: Dual specificity tyrosine-phosphorylation-regulated kinase 1A (Rattus norvegicus) (UniProt Q63470); experiment: Inhibition of rat DYRK1A kinase domain (1 to 499 residues) expressed in bacteria assessed as residual activity at 1 uM using KKISGRLSPIMTEQ as substrate in presence of [gamma33P]ATP relative to control
[17] = molecular target: T4, Cyclin-dependent kinase 5/CDK5 activator 1 (Homo sapiens); experiment: Inhibition of recombinant human CDK5/p25 expressed in bacteria assessed as residual activity at 10 uM using histone H1 as substrate in presence of [gamma33P]ATP relative to control
Summary of the method: (§1)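 Recombinant human CDK5/p25 expressed in bacteria was used with histone H1 as substrate in a ³³P radioassay. Residual activity (%) was measured at 10 µM and 1 µM compound, in triplicate.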

[18] = molecular target: T4, Cyclin-dependent kinase 5/CDK5 activator 1 (Homo sapiens); experiment: Inhibition of recombinant human CDK5/p25 expressed in bacteria assessed as residual activity at 1 uM using histone H1 as substrate in presence of [gamma33P]ATP relative to control; summary of the method: as §1
[19] = molecular target: T5, Glycogen synthase kinase-3 (Sus scrofa) (UniProt B2LUN4+I6LNT8); experiment: Inhibition of porcine brain GSK3alpha/beta assessed as residual activity at 10 uM using YRRAAVPPSPSLSRHSSPHQSpEDEEE as substrate in presence of [gamma33P]ATP relative to control
Summary of the method: (§2)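 Radiometric kinase assay (method A, ³³P). GSK-3α/β affinity-purified from porcine brain (Sus scrofa domesticus). Inhibitors tested at 10 µM and 1 µM. Result reported as % residual kinase activity. Assays run in triplicate.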

[20] = molecular target: T5, Glycogen synthase kinase-3 (Sus scrofa); experiment: Inhibition of porcine brain GSK3alpha/beta assessed as residual activity at 1 uM using YRRAAVPPSPSLSRHSSPHQSpEDEEE as substrate in presence of [gamma33P]ATP relative to control; summary of the method: as §2
[21] = species on record: Sus scrofa; experiment: Inhibition of porcine brain CK1delta/epsilon assessed as residual activity at 10 uM using RRKHAAIGSpAYSITA as substrate in presence of [gamma33P]ATP relative to control
[22] = species on record: Sus scrofa; experiment: Inhibition of porcine brain CK1delta/epsilon assessed as residual activity at 1 uM using RRKHAAIGSpAYSITA as substrate in presence of [gamma33P]ATP relative to control
[23] = molecular target: Dual specificity protein kinase CLK1 (Mus musculus, UniProt P22518); experiment: Inhibition of recombinant mouse CLK1 expressed in bacteria using GRSRSRSRSRSR as substrate in presence of [gamma33P]ATP
Sequence of Dual specificity protein kinase CLK1 (Mus musculus, UniProt P22518) (P22518 whole entry): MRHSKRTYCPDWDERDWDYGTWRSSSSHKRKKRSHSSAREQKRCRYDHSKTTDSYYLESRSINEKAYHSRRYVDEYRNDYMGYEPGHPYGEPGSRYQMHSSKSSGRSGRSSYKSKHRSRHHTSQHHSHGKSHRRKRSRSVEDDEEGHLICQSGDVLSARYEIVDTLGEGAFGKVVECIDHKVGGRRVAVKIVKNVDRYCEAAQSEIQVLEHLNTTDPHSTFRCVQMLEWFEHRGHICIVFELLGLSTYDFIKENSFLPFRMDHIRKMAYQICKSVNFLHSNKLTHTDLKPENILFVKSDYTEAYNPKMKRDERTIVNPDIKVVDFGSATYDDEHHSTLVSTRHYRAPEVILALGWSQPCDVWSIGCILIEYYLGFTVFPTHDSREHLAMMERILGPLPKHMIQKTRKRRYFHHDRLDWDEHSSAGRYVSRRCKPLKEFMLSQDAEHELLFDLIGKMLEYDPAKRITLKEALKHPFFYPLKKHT

T4 sequence (Q00535 whole entry): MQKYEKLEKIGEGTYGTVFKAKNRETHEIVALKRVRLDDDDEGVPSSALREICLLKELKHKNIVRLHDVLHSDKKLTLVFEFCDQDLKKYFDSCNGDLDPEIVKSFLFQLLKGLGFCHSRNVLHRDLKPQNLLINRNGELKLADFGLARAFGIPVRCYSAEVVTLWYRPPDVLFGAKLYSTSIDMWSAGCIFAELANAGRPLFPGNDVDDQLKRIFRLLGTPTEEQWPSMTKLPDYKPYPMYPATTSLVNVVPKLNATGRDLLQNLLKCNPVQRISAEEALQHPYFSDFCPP
T4 sequence (Q15078 99-307 partner limits assumed): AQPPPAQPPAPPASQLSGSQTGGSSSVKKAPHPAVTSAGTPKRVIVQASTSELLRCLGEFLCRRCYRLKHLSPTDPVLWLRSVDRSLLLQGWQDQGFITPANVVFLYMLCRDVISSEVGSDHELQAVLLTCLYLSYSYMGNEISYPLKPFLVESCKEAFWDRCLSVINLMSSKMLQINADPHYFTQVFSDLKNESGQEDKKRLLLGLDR
Sequence of Dual specificity protein kinase CLK1 (Mus musculus) (P22518 whole entry, looked up, the tested form may be a part): as the sequence (P22518 whole entry) above
T3 sequence (P49840 whole entry, looked up): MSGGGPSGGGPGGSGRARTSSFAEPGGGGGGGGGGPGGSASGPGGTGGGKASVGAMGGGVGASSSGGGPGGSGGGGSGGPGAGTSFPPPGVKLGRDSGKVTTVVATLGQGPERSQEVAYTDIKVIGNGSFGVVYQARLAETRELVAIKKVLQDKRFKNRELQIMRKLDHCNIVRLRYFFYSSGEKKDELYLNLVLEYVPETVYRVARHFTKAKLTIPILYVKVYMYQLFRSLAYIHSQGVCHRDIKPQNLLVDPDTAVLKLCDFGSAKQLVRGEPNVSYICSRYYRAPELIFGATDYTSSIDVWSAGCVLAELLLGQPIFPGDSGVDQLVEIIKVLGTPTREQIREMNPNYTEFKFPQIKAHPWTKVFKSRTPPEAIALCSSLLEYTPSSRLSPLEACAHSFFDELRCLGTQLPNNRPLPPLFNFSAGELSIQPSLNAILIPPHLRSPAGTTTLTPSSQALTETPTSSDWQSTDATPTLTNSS
T3 sequence (P49841 whole entry, looked up): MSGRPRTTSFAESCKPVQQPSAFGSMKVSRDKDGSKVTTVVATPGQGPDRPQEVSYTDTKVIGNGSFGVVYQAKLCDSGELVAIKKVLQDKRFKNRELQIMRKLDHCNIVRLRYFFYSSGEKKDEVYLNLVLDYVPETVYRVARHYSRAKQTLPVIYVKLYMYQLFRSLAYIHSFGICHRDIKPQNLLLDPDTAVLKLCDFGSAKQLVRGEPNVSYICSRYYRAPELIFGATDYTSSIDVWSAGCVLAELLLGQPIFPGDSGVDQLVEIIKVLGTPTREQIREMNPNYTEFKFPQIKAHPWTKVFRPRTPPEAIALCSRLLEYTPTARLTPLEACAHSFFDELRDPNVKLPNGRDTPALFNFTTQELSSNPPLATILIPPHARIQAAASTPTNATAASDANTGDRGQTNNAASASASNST

Row | Structure (SMILES) | Activity [13] | Activity [14] | Activity [15] | Activity [16] | Activity [17] | Activity [18] | Activity [19] | Activity [20] | Activity [21] | Activity [22] | other results
1 | Nc1ncc2ccc3ccncc3c2n1 |  |  |  |  |  |  |  |  |  |  | Activity [1]: 9%; Activity [2]: 48%; IC50 [3]: 1.48 µM; Activity [4]: 25%; Activity [5]: 71%; IC50 [6]: 2.18 µM; Activity [7]: 64%; Activity [8]: 98%; Activity [9]: 22%; Activity [10]: 75%; Activity [11]: 100%; Activity [12]: 63%
2 | Nc1ncc2cc3cnccc3c([N+](=O)[O-])c2n1 | 2% | 6% | 5% | 36% | 56% | 88% | 25% | 74% | 9% | 41% | 
3 | CN(C)CNc1ncc2cc3cnccc3c([N+](=O)[O-])c2n1 | 6% | 13% | 4% | 39% | 41% | 99% | 15% | 73% | 38% | 100% | IC50 [23]: 0.087 µM
4 | CC(C)N(CNc1ncc2cc3cnccc3c([N+](=O)[O-])c2n1)C(C)C | 5% | 44% | 46% | 69% | 61% | 99% | 1% | 53% | 38% | 74% | 
5 | CC(C)N(/C=N/c1ncc2cc3cnccc3c([N+](=O)[O-])c2n1)C(C)C | 1% | 53% | 46% | 95% | 45% | 100% | 15% | 73% | 60% | 96% | 
6 | CN(C)/C=N/c1ncc2cc3cnccc3c([N+](=O)[O-])c2n1 | 3% | 33% | 31% | 100% | 59% | 94% | 30% | 86% | 53% | 100% | 
